ChEMBL document CHEMBL1129365, “Rational design of novel immunosuppressive drugs: analogues of azathioprine lacking the 6-mercaptopurine substituent retain or have enhanced immunosuppressive effects” (1996)

Key:
Type in all cases: functional
[1] = Inhibition of lymphocyte proliferation in vitro by 25 uM.; details: Homo sapiens
[2] = Effective dose against inhibitory potency in Human mixed lymphocyte reaction; details: read-out: ED50 (the source's name)
Summary of the method: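 Human MLR: responder lymphocytes and mitomycin-C-treated stimulator lymphocytes, isolated on Ficoll-Metrizoate (10^5 each), cultured in triplicate in RPMI 1640 with 2 mM glutamine, 10 mM HEPES and 20% (final) pooled human AB serum plus drug. Incubation 5 days at 37 °C under 5% CO2/95% air. [3H]thymidine incorporation read; ED50 taken from a graph of ≥4 points, each the mean of 3–10 experiments.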

[3] = Percent inhibition against incorporation of [3H]-thymidine in Human mixed lymphocyte reaction at a concentration of 25 uM
[4] = Percent inhibition against incorporation of [3H]thymidine in Human mixed lymphocyte reaction at a concentration of 10 uM.
[5] = Percent inhibition against incorporation of [3H]thymidine in Human mixed lymphocyte reaction at a concentration of 50 uM.
[6] = Inhibition of human mixed leukocyte proliferation in vitro; Not determined.; details: read-out: ED50 (the source's name)

Row | SMILES | inhibition at 25 µM [1] | inhibition at 25 µM [3] | also measured
1 | Cn1cnc([N+](=O)[O-])c1Sc1nc2ccccc2[nH]1 | 90% | – | –
2 | Cc1ccc2[nH]c(Sc3c([N+](=O)[O-])ncn3C)nc2c1 | 86% | – | –
3 | Cn1cnc([N+](=O)[O-])c1Sc1nc[nH]n1 | 58% | – | EC50 [2]: 14 µM
4 | Cn1cnc([N+](=O)[O-])c1Sc1nc2cc([N+](=O)[O-])ccc2[nH]1 | 2% | – | –
5 | Cn1cnc([N+](=O)[O-])c1Sc1nccc(O)n1 | 29% | – | –
6 | Cn1cnc([N+](=O)[O-])c1Sc1nc2ccccc2s1 | – | 27% | –
7 | CCn1c(C)nc([N+](=O)[O-])c1Sc1nccn1C | 100% | – | inhibition at 10 µM [4]: 98%; EC50 [2]: 2.9 µM
8 | Cn1cnc([N+](=O)[O-])c1Sc1ncnc2[nH]cnc12 [AZATHIOPRINE] | – | 79% | EC50 [2]: 7.9 µM
9 | Cn1cnc([N+](=O)[O-])c1SC1=NCCS1 | 100% | – | –
10 | Cc1cc(C)cc(Sc2c([N+](=O)[O-])ncn2C)c1 | – | 47% | –
11 | COc1cc2nc(Sc3c([N+](=O)[O-])ncn3C)[nH]c2cc1OC | 94% | – | –
12 | Cn1cnc([N+](=O)[O-])c1Sc1ncc[nH]1 | 100% | – | inhibition at 10 µM [4]: 89%; EC50 [2]: 2.8 µM
13 | Cn1cnc([N+](=O)[O-])c1Sc1nc2ccccc2o1 | – | 87% | –
14 | COc1ccc(OC)c2[nH]c(Sc3c([N+](=O)[O-])ncn3C)nc12 | 41% | – | –
15 | Cn1cnnc1Sc1c([N+](=O)[O-])ncn1C | 100% | – | inhibition at 10 µM [4]: 98%; EC50 [2]: 2.7 µM
16 | Cn1cnc([N+](=O)[O-])c1Sc1ccccc1C(=O)O | – | 34% | –
17 | Cn1cnc([N+](=O)[O-])c1Sc1ccccc1N | 21% | – | –
18 | Cn1cnc([N+](=O)[O-])c1Sc1ccccn1 | – | 76% | –
19 | Cn1cnc([N+](=O)[O-])c1Sc1ncccn1 | 47% | – | –
20 | Cn1cnc([N+](=O)[O-])c1Sc1nc2cc(Cl)c(F)cc2[nH]1 | – | – | inhibition at 50 µM [5]: 59%
21 | Cn1cnc([N+](=O)[O-])c1Sc1[nH]cnc2nc(O)nc1-2 | – | 50% | EC50 [6]: 24 µM
22 | Cc1cc(C)nc(Sc2c([N+](=O)[O-])ncn2C)n1 | 47% | – | –
23 | CCn1c(C)nc([N+](=O)[O-])c1Sc1nncn1C | 100% | – | inhibition at 10 µM [4]: 98%; EC50 [2]: 2.5 µM
24 | CCOC(=O)CSc1c([N+](=O)[O-])ncn1C | – | 65% | –
25 | Cn1ccnc1Sc1c([N+](=O)[O-])ncn1C | 100% | – | inhibition at 10 µM [4]: 82%; EC50 [2]: 3.15 µM
